Measurements reported in ChEMBL document CHEMBL4406921, “Discovery of Axelopran (TD-1211): A Peripherally Restricted μ-Opioid Receptor Antagonist” (ACS Med Chem Lett, 2019).

Columns and labels:
[1] = Half life in rat liver microsomes at 3 uM; assay type: ADME, Microsome
Mus musculus [2] = assay: Inhibition of morphine-induced delays in intestinal transit in po dosed ICR mouse administered via gavage pretreated with compound and 30 mins later injected with morphine followed 5 mins later by ingestion of test meal and measured after 60 mins; assay type: functional; settings: for ED50: read-out: ID50 (the source's name)
Procedure, shortened: (§1)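 Mice dosed orally; reversal of morphine-induced delay in intestinal transit, delay in gastric emptying, or hot plate antinociception measured; dose-dependent responses fitted to give ID50 in mg/kg.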

Mus musculus [3] = assay: Inhibition of morphine-induced antinociceptive activity in po dosed ICR mouse administered via gavage pretreated with compound and 30 mins later injected with morphine and measured after 30 mins by hot plate test; assay type: functional; settings: for ED50: read-out: ID50 (the source's name); procedure, shortened: as §1
[4] = target: Kappa-type opioid receptor (Cavia porcellus, UniProt P41144); assay: Displacement of [3H]-DPN from guinea pig kappa opioid receptor expressed in CHO-K1 cell membranes by radioligand binding assay
Procedure, shortened: (§2)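 Membranes from CHO-K1 cells stably transfected with human recombinant μ or δ receptor, or guinea pig κ receptor; competition with [3H]-DPN radioligand; affinity reported as pKi.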

Mu-type opioid receptor [5] = target: T1, Mu-type opioid receptor (Homo sapiens, UniProt P35372); assay: Displacement of [3H]-DPN from recombinant human mu opioid receptor expressed in CHO-K1 cell membranes by radioligand binding assay; procedure, shortened: as §2
[6] = AUC(0 to t) in Sprague-Dawley rat at 5 mg/kg, po administered via gavage; assay type: ADME, organism-based; settings: in vivo
Mu-type opioid receptor [7] = target: T1, Mu-type opioid receptor; assay: Antagonist activity at human recombinant mu opioid receptor expressed in CHO-K1 cell membranes assessed as intrinsic activity at 10 pM to 20 uM incubated for 30 mins in presence of Eu-GTP by DELFIA GTP binding assay relative to DAMGO
Mus musculus [8] = assay: Inhibition of morphine-induced delays in gastric emptying in po dosed ICR mouse administered via gavage pretreated with compound and 30 mins later injected with morphine followed 5 mins later by ingestion of test meal and measured after 60 mins; assay type: functional; settings: for ED50: read-out: ID50 (the source's name); procedure, shortened: as §1
Mus musculus [9] = organism: Mus musculus; assay: Peripheral selectivity index, ratio of ID50 for inhibition of morphine-induced delays in gastric emptying in ICR mouse to ID50 for inhibition of morphine-induced delays in intestinal transit in ICR mouse; assay type: functional
[10] = Half life in Sprague-Dawley rat at 5 mg/kg, po administered via gavage; assay type: ADME, organism-based; settings: in vivo
Mus musculus [11] = organism: Mus musculus; assay: Peripheral selectivity index, ratio of ID50 for inhibition of morphine-induced antinociceptive activity in ICR mouse to ID50 for inhibition of morphine-induced delays in intestinal transit in ICR mouse; assay type: functional
Procedure, shortened: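 Mice were dosed orally with antagonist at several doses and challenged with morphine. ID50 values were taken from dose-dependent reversal of morphine-induced hot plate antinociception (CNS) and of morphine-induced delay in intestinal transit (peripheral). The index is the hot plate ID50 divided by the intestinal transit ID50.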

[12] = Half life in human liver microsomes at 3 uM; assay type: ADME, Microsome
[13] = target: Delta-type opioid receptor (Homo sapiens, UniProt P41143); assay: Displacement of [3H]-DPN from recombinant human delta opioid receptor expressed in CHO-K1 cell membranes by radioligand binding assay; procedure, shortened: as §2
[14] = Cmax in Sprague-Dawley rat at 5 mg/kg, po administered via gavage; assay type: ADME, organism-based; set-up: dose 5 mg/kg, route oral; settings: in vivo
[15] = Permeability coefficient, Kp in human Caco2 cells; assay type: ADME, cell-based; settings: Caco-2, read-out: Kp
[16] = Oral bioavailability in Sprague-Dawley rat at 5 mg/kg administered via gavage; assay type: ADME, organism-based; settings: in vivo
[17] = Half life in dog liver microsomes at 3 uM; assay type: ADME, Canis lupus familiaris, Microsome

Sequence of Delta-type opioid receptor (P41143 whole entry): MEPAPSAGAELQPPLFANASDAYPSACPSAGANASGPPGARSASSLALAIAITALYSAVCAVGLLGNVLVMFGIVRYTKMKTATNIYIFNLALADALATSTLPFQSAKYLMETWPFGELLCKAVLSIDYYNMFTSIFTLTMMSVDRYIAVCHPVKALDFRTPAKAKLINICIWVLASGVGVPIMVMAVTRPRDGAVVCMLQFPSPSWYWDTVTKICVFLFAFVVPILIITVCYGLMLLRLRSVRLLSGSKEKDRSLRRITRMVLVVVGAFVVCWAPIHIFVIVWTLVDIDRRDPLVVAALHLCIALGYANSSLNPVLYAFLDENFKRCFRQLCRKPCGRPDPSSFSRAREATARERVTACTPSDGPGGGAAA
Sequence of Kappa-type opioid receptor (P41144 whole entry): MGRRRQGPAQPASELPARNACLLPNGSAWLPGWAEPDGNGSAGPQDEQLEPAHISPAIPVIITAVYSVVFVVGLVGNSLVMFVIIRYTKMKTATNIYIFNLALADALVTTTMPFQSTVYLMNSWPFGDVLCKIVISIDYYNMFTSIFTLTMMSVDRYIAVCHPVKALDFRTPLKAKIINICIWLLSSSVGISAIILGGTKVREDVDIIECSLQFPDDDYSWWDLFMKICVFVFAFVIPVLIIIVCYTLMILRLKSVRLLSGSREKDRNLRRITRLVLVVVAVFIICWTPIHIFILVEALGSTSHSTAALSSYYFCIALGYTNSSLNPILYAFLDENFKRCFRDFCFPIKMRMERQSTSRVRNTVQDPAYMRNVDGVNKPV
T1 sequence (P35372 whole entry): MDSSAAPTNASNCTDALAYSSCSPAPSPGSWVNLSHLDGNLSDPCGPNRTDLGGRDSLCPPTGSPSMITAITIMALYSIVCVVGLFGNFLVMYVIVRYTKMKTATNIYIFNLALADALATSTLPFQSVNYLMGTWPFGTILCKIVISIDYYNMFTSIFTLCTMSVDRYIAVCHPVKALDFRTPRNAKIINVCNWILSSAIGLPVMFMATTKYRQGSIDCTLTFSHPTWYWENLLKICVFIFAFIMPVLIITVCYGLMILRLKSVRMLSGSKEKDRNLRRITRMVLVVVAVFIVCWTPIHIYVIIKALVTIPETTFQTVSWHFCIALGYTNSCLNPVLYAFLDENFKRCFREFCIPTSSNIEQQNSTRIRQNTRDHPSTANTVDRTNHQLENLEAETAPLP

| SMILES | half-life at 3 µM [1] [h] | inhibition (Mus musculus [2]) | ED50 (Mus musculus [2]) [mg/kg] | inhibition (Mus musculus [3]) | ED50 (Mus musculus [3]) [mg/kg] | Ki [4] [nM] | Ki (Mu-type opioid receptor [5]) [nM] | AUC(0-t) [6] [ng·h/mL] | Intrinsic activity (Mu-type opioid receptor [7]) [%] | inhibition (Mus musculus [8]) | ED50 (Mus musculus [8]) [mg/kg] | Selectivity Index (Mus musculus [9]) | half-life [10] [h] | Selectivity Index (Mus musculus [11]) | half-life at 3 µM [12] [h] | Ki [13] [nM] | Cmax [14] [ng/mL] | Papp [15] [×10⁻⁶ cm/s] | bioavailability [16] [%] | half-life at 3 µM [17] [h] |
| --- | --- | --- | --- | --- | --- | --- | --- | --- | --- | --- | --- | --- | --- | --- | --- | --- | --- | --- | --- | --- |
| NC(=O)c1cccc([C@H]2C[C@H]3CC[C@@H](C2)N3CCN(CC2CCCCC2)C(=O)CO)c1 | 1.28 | Dose-dependent effect | 0.1 | Dose-dependent effect | 4.2 | 0.126 | 0.1 | 430 | -3 | Dose-dependent effect | 0.046 | 91 | 1.3 | 42 | 1.32 | 3.98 | 290 | 40 | 61 | 0.3 |
| CC(C)(C)C(=O)N(CCN1[C@@H]2CC[C@H]1C[C@@H](c1cccc(C(N)=O)c1)C2)CC1CCCCC1 | 0.2 |  |  |  |  | 0.158 | 0.126 |  | 3 |  |  |  |  |  | 0.15 | 2 |  |  |  | 0.0333 |
| CC(=O)N(CCN1[C@@H]2CC[C@H]1C[C@@H](c1cccc(C(N)=O)c1)C2)CC1CCCCC1 | 1.23 |  |  |  |  | 0.126 | 0.1 |  | -1 |  |  |  |  |  | 1.05 | 1.58 |  |  |  | 0.267 |
| CC(C)NC(=O)N(CCN1[C@@H]2CC[C@H]1C[C@@H](c1cccc(C(N)=O)c1)C2)CC1CCCCC1 | 0.333 |  |  |  |  | 0.158 | 0.2 |  | 21 |  |  |  |  |  |  | 1.26 |  | 36 |  | 0.233 |
| O=C1CC[C@@]2(O)[C@H]3Cc4ccc(O)c5c4[C@@]2(CCN3CC2CC2)[C@H]1O5 [NALTREXONE] |  |  | 0.6 |  | 0.82 |  |  |  |  |  | 0.5 |  |  |  |  |  |  | 84 |  |  |
| NC(=O)c1cccc([C@H]2C[C@H]3CC[C@@H](C2)N3CCN(CC2CCC(F)(F)CC2)C(=O)CO)c1 | 1.5 | Dose-dependent effect | 0.23 | Dose-dependent effect | 4.4 | 0.251 | 0.126 | 1200 | -5 | Dose-dependent effect | 0.03 | 147 | 2 | 19 | 1.5 | 12.6 | 390 | 14 | 30 | 1.5 |
| CS(=O)(=O)N(CCN1[C@@H]2CC[C@H]1C[C@@H](c1cccc(C(N)=O)c1)C2)CC1CCCCC1 | 0.217 |  |  |  |  | 0.794 | 0.251 |  | 1 |  |  |  |  |  | 0.317 | 7.94 |  |  |  | 0.0333 |
| CCC(CC)CN(CCCCN1[C@@H]2CC[C@H]1C[C@@H](c1cccc(C(N)=O)c1)C2)C(=O)CO | 1.5 |  |  |  |  |  | 0.631 |  | -1 |  |  |  |  |  | 0.35 | 20 |  |  |  | 1.5 |
| CN(C)S(=O)(=O)N(CCN1[C@@H]2CC[C@H]1C[C@@H](c1cccc(C(N)=O)c1)C2)CC1CCCCC1 | 0.133 |  |  |  |  | 0.2 | 0.2 |  | 0 |  |  |  |  |  | 0.15 | 2 |  |  |  | 0.0833 |
| CCCCCCN(CCN1[C@@H]2CC[C@H]1C[C@@H](c1cccc(C(N)=O)c1)C2)C(=O)CO | 1.18 |  |  |  |  | 3.16 | 0.794 |  | -9 |  |  |  |  |  | 1.5 | 63.1 |  | 45 |  | 0.183 |
| NC(=O)c1cccc([C@H]2C[C@H]3CC[C@@H](C2)N3CCN(CC2CCCCC2)C(=O)Cc2nnn[nH]2)c1 | 1.5 |  |  |  |  | 1.58 | 0.398 |  | 0 |  |  |  |  |  | 1.5 | 3.16 |  | < 1 |  | 1.5 |
| CCC(CC)CN(CCN1[C@@H]2CC[C@H]1C[C@@H](c1cccc(C(N)=O)c1)C2)C(=O)CO | 1.5 |  |  |  |  | 0.126 | 0.158 |  | 9 |  |  |  |  |  | 1.5 | 12.6 |  | 32 |  | 1.25 |
| NC(=O)c1cccc([C@H]2C[C@H]3CC[C@@H](C2)N3CCN(CCc2ccccc2)C(=O)CO)c1 | 0.567 |  |  |  |  |  |  |  |  |  |  |  |  |  | 1.5 | 20 |  | 16 |  | 1.02 |
| C[C@H]1CN(CCCc2ccccc2)CC[C@@]1(C)c1cccc(O)c1 | 0.1 |  |  |  |  | 0.794 | 0.1 |  | -21 |  |  |  |  |  |  | 1.26 |  |  |  |  |
| CCC(CC)CN(CCCCCN1[C@@H]2CC[C@H]1C[C@@H](c1cccc(C(N)=O)c1)C2)C(=O)CO | 0.467 |  |  |  |  |  | 0.631 |  | 1 |  |  |  |  |  | 0.2 | 20 |  |  |  | 0.317 |
| NC(=O)c1cccc([C@H]2C[C@H]3CC[C@@H](C2)N3CCN(Cc2ccccc2)C(=O)CO)c1 | 1.42 |  |  |  |  | 0.2 |  |  | -3 |  |  |  |  |  | 1.5 | 5.01 |  | 21 |  | 1.5 |
| NC(=O)c1cccc([C@H]2C[C@H]3CC[C@@H](C2)N3CCN(CC2CCCC2)C(=O)CO)c1 | 1.5 |  |  |  |  | 0.316 | 0.251 |  | 4 |  |  |  |  |  | 1.5 | 15.8 |  | 12 |  | 0.233 |
| CCC(CC)CN(CCCCCCN1[C@@H]2CC[C@H]1C[C@@H](c1cccc(C(N)=O)c1)C2)C(=O)CO | 0.433 |  |  |  |  |  | 1 |  | -2 |  |  |  |  |  | 0.15 | 25.1 |  |  |  | 0.15 |
| NC(=O)c1cccc([C@H]2C[C@H]3CC[C@@H](C2)N3CCN(CC2CCCCC2)C(=O)c2ccco2)c1 | 0.167 |  |  |  |  | 0.1 | 0.1 |  | 1 |  |  |  |  |  | 0.283 | 1.26 |  |  |  | 0.0333 |
| C[C@H]1CN(C[C@H](Cc2ccccc2)C(=O)O)CC[C@@]1(C)c1cccc(O)c1 | > 1.5 |  | 0.064 |  | 1.1 | 25.1 | 0.316 | 1200 | -8 |  | 0.027 | 41 | 3.7 | 17 | > 1.5 | 15.8 | 710 | 5 | 53 | > 1.5 |
| NC(=O)c1cccc([C@H]2C[C@H]3CC[C@@H](C2)N3CCN(CC2CCOCC2)C(=O)CO)c1 | 1.5 |  |  |  |  | 6.31 | 12.6 |  | 0 |  |  |  |  |  | 1.5 | 200 |  | < 1 |  | 1.5 |
| NC(=O)c1cccc([C@H]2C[C@H]3CC[C@@H](C2)N3CCN(CC2CCC2)C(=O)CO)c1 | 1.5 |  |  |  |  | 0.631 | 1.58 |  | 13 |  |  |  |  |  | 1.5 | 31.6 |  | 14 |  | 1.5 |
| COC(=O)N(CCN1[C@@H]2CC[C@H]1C[C@@H](c1cccc(C(N)=O)c1)C2)CC1CCCCC1 | 0.0333 |  |  |  |  | 0.2 | 0.126 |  | 7 |  |  |  |  |  | 0.117 | 2.51 |  |  |  | 0.0333 |
| C[C@H]1CN(CCC(=O)O)CC[C@@]1(C)c1cccc(O)c1 | > 1.5 |  |  |  |  |  | 631 |  | 4 |  |  |  |  |  |  | 3160 |  | < 1 |  |  |
| CCC(CC)CN(CCCN1[C@@H]2CC[C@H]1C[C@@H](c1cccc(C(N)=O)c1)C2)C(=O)CO | 1.48 |  |  |  |  | 0.2 |  |  | 3 |  |  |  |  |  | 1.5 | 3.16 |  | 20 |  | 1.5 |
